In ChEMBL document CHEMBL3804777, “Identification and Preclinical Pharmacology of BMS-986104: A Differentiated S1P1 Receptor Modulator in Clinical Trials” (ACS Med Chem Lett, 2016):
Activity calls are given as the source filed them. No cut-off for these calls is given here.

What was measured:
[1] = system: Mus musculus; assay: Induction of colon length shortening in SCID mouse with CD45RBhiCD4+ T-cell transfer-induced colitis model of inflammatory bowel disease at 1 or 5 mg/kg, po dosed every other day for 5 weeks; format: functional, organism-based
How it was run: (§1)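 CD45RBhiCD4+ T-cell transfer colitis in mice; oral alternate-day dosing for 5 weeks, compared with vehicle. Read-outs: body weight, colon length, histological colon inflammation and tissue damage, and colon gene expression by RT-PCR (IFN-γ, IL-2, CD4, B220, CD11b, Fcgr4, Ifit1, OASL2).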

[2] = system: Mus musculus; assay: Pulmonary toxicity in BALB/c mouse assessed as BAL protein levels at 30 mg/kg, po after 24 by hematology analysis (reference value: 8.2 to 8.3 mg/dL); format: organism-based; conditions: in vivo
[3] = system: Mus musculus; assay: Reduction of blood lymphocyte level in BALB/c mouse at 1 mg/kg administered through oral gavage after 24 hrs by hematology analysis; format: functional; set-up: scale not given: the % may be the effect or the level left
How it was run: (§2)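 Mice given a single oral 1 mg/kg dose; circulating lymphocytes counted 24 h later as the pharmacodynamic marker.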

[4] = system: Mus musculus; assay: Reduction in Fcgr4 gene expression in SCID mouse with CD45RBhiCD4+ T-cell transfer-induced colitis model of inflammatory bowel disease at 1 mg/kg, po dosed daily for 5 weeks by RT-PCR method; format: functional; set-up: scale not given: the % may be the effect or the level left
How it was run: (§3)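 CD45RBhiCD4+ T-cell transfer colitis in mice; oral dosing at 1 mg/kg/day for 5 weeks, compared with vehicle. Read-outs: body weight, colon length, and colon gene expression by RT-PCR (IFN-γ, IL-2, CD4, B220, CD11b, Fcgr4, Ifit1, OASL2).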

[5] = Volume of distribution at steady state in mouse at 0.5 mg/kg, iv; format: ADME, organism-based; conditions: in vivo, read-out: Vdss
[6] = system: Mus musculus; assay: Reduction in blood lymphocyte level in BALB/c mouse at 1 mg/kg, po after 24 hrs by hematology analysis; format: functional, organism-based; how it was run: as §2
[7] = system: Mus musculus; assay: Reduction in B220 gene expression in SCID mouse with CD45RBhiCD4+ T-cell transfer-induced colitis model of inflammatory bowel disease at 1 mg/kg, po dosed daily for 5 weeks by RT-PCR method; format: functional; set-up: scale not given: the % may be the effect or the level left; conditions: in the assay text read “dosed on alternate days” for “dosed daily”
[8] = Plasma clearance in mouse at 0.5 mg/kg, iv; format: ADME, organism-based
[9] = system: Mus musculus; assay: Reduction in IFNgamma gene expression in SCID mouse with CD45RBhiCD4+ T-cell transfer-induced colitis model of inflammatory bowel disease at 1 mg/kg, po dosed daily for 5 weeks by RT-PCR method; format: functional; set-up: scale not given: the % may be the effect or the level left; conditions: in the assay text read “dosed on alternate days” for “dosed daily”
[10] = Drug metabolism in BALB/c mouse whole blood assessed as whole blood phosphate area ratio at 10 uM after 4 hrs by LC/MS/MS analysis; format: ADME, tissue-based
How it was run: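 Mouse whole blood incubated with the amino-alcohol prodrug; phosphorylated product measured by LC/MS/MS after 4 h to give the relative extent of phosphate ester formation.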

[11] = system: Mus musculus; assay: Reduction in Ifit1 gene expression in SCID mouse with CD45RBhiCD4+ T-cell transfer-induced colitis model of inflammatory bowel disease at 1 mg/kg, po dosed daily for 5 weeks by RT-PCR method; format: functional; set-up: scale not given: the % may be the effect or the level left; how it was run: as §3
[12] = system: Mus musculus; assay: Reduction in CD4 gene expression in SCID mouse with CD45RBhiCD4+ T-cell transfer-induced colitis model of inflammatory bowel disease at 1 mg/kg, po dosed daily for 5 weeks by RT-PCR method; format: functional; set-up: scale not given: the % may be the effect or the level left; conditions: in the assay text read “dosed on alternate days” for “dosed daily”
[13] = system: Mus musculus; assay: Reduction in lymphocyte level in BALB/c mouse assessed as blood lymphocyte level at 10 mg/kg, po after 24 hrs by hematology analysis (reference value: 5.13 to 8.02 10^3/mm3); format: functional
[14] = system: Mus musculus; assay: Reduction in colon tissue damage in SCID mouse with CD45RBhiCD4+ T-cell transfer-induced colitis model of inflammatory bowel disease at 1 or 5 mg/kg, po dosed every other day for 5 weeks by H and E staining method; format: functional, organism-based; how it was run: as §1
[15] = system: Blood; assay: Drug metabolism in BALB/c mouse blood assessed as formation of phosphate ester metabolite at 10 mg/kg administered through oral gavage after 4 hrs by LC/MS/MS analysis; format: ADME, organism-based; conditions: in vivo
How it was run: (§4)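 Mouse PK study: alcohol prodrug given orally at 10 mg/kg, and formation of the phosphate metabolite in blood measured.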

[16] = system: Blood; assay: Drug metabolism in BALB/c mouse blood assessed as formation of phosphate metabolite at 1 mg/kg administered through oral gavage after 24 hrs by LC/MS/MS analysis; format: ADME, organism-based; conditions: in vivo
How it was run: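 Single oral 1 mg/kg dose in mice; phosphate level in blood determined at 24 h postdose.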

[17] = system: Mus musculus; assay: Reduction in OASL2 gene expression in SCID mouse with CD45RBhiCD4+ T-cell transfer-induced colitis model of inflammatory bowel disease at 1 mg/kg, po dosed daily for 5 weeks by RT-PCR method; format: functional; set-up: scale not given: the % may be the effect or the level left; how it was run: as §3
[18] = system: Mus musculus; assay: Reduction in lymphocyte level in BALB/c mouse assessed as blood lymphocyte level at 0.5 mg/kg, po after 24 hrs by hematology analysis (reference value: 5.13 to 8.02 10^3/mm3); format: functional
[19] = system: Mus musculus; assay: Pulmonary toxicity in BALB/c mouse assessed as BAL protein levels at 0.5 mg/kg, po after 24 by hematology analysis (reference value: 8.2 to 8.3 mg/dL); format: organism-based; conditions: in vivo
[20] = system: Mus musculus; assay: Reduction in body weight loss in SCID mouse with CD45RBhiCD4+ T-cell transfer-induced colitis model of inflammatory bowel disease at 1 or 5 mg/kg, po dosed every other day for 5 weeks; format: functional, organism-based; how it was run: as §1
[21] = Oral bioavailability in mouse at 1 mg/kg; format: ADME, organism-based; conditions: in vivo
[22] = system: Mus musculus; assay: Reduction in CD11b gene expression in SCID mouse with CD45RBhiCD4+ T-cell transfer-induced colitis model of inflammatory bowel disease at 1 mg/kg, po dosed daily for 5 weeks by RT-PCR method; format: functional; set-up: scale not given: the % may be the effect or the level left; conditions: in the assay text read “dosed on alternate days” for “dosed daily”
[23] = system: Blood; assay: Drug metabolism in BALB/c mouse blood assessed as formation of phosphate ester metabolite at 10 mg/kg administered through oral gavage after 24 hrs by LC/MS/MS analysis; format: ADME, organism-based; conditions: in vivo; how it was run: as §4
[24] = system: Mus musculus; assay: Reduction in IL2 gene expression in SCID mouse with CD45RBhiCD4+ T-cell transfer-induced colitis model of inflammatory bowel disease at 1 mg/kg, po dosed daily for 5 weeks by RT-PCR method; format: functional; set-up: scale not given: the % may be the effect or the level left; conditions: in the assay text read “dosed on alternate days” for “dosed daily”
[25] = system: Mus musculus; assay: Reduction in lymphocyte level in BALB/c mouse assessed as blood lymphocyte level at 30 mg/kg, po after 24 hrs by hematology analysis (reference value: 5.13 to 8.02 10^3/mm3); format: functional
[26] = system: Mus musculus; assay: Pulmonary toxicity in BALB/c mouse assessed as BAL protein levels at 10 mg/kg, po after 24 by hematology analysis (reference value: 8.2 to 8.3 mg/dL); format: organism-based; conditions: in vivo
[27] = system: Mus musculus; assay: Reduction in colon inflammation in SCID mouse with CD45RBhiCD4+ T-cell transfer-induced colitis model of inflammatory bowel disease at 1 or 5 mg/kg, po dosed every other day for 5 weeks by H and E staining method; format: functional, organism-based; how it was run: as §1

CCCCCC[C@@H]1CCc2cc([C@H]3CC[C@](N)(CO)C3)ccc2C1 [BMS-986104]
Activity [1]: Dose-dependent effect
Activity [2]: 10 mg/dL
Activity [3]: 88%
Activity [4]: 50%
Vd [5]: 60 L/kg
Activity [6]: Active
Activity [7]: 47%
clearance [8]: 1.2 L/h/kg
Activity [9]: 45%
Ratio [10]: 0.6
Activity [11]: 42%
Activity [12]: 51%
Activity [13]: 0.51 ×10³ /mm3
Activity [14]: Dose-dependent effect
Drug metabolism [15]: 41 nM
Drug metabolism [16]: 27 nM
Activity [17]: 41%
Activity [18]: 1.65 ×10³ /mm3
Activity [19]: 7.67 mg/dL
inhibition [20]: Dose-dependent effect
bioavailability [21]: 65%
Activity [22]: 41%
Drug metabolism [23]: 202 nM
Activity [24]: 63%
Activity [25]: 0.52 ×10³ /mm3
Activity [26]: 8.25 mg/dL
Activity [27]: Dose-dependent effect
